Data published in ChEMBL document CHEMBL3425488, “Novel histone deacetylase inhibitors induce growth arrest, apoptosis, and differentiation in sarcoma cancer stem cells” (J Med Chem, 2015).
Activity calls are given as the source filed them. The calls are words filed in the database; no cut-off is given here.

Tests used:
[1] = system: A204; test: Cytotoxicity against human A204 cells assessed as cell viability after 72 hrs by MTT assay; type: functional, cell-based
How it was run: (§1)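 Sarcosphere-derived CSC cultures exposed 72 h to concentrations from 100 μM down to 0.1 μM. Viability compared with DMSO-only treated cells. IC50 calculated by linear regression.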

[2] = system: HOS; test: Cytotoxicity against HOS cells assessed as cell viability after 72 hrs by MTT assay; type: functional, cell-based; conditions: Homo sapiens; how it was run: as §1
[3] = system: RD; test: Cytotoxicity against human RD cells assessed as cell viability after 72 hrs by MTT assay; type: functional, cell-based; how it was run: as §1
[4] = molecular target: Histone deacetylase 4 (Homo sapiens, UniProt P56524); test: Inhibition of recombinant HDAC4 (unknown origin) by homogeneous fluorescence release assay
How it was run: (§2)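 Isoform enzyme assay run in 10-dose IC50 mode. Compounds were serially diluted 3-fold starting from 50 μM solutions.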

[5] = system: SK-ES1; test: Induction of apoptosis in human SK-ES-1 cells at 1 to 2 uM after 48 hrs by Hoechst 33258 staining-based fluorescence microscopic analysis; type: functional, cell-based
How it was run: (§3)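 Dissociated sarcospheres seeded on glass coverslips in complete IMDM and exposed to 0.5, 1 and 2 μM for 48 h; untreated cells as negative control. Fixed in methanol/acetic acid (3:1), then stained with 2.25 μg/mL Hoechst 33258 for 10 min at rt in the dark. Apoptotic-body nuclei counted over at least five fields (20× objective) and reported as percentage of cells.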

[6] = system: RD; test: Antiproliferative activity against human RD cells after 24 to 72 hrs by […] dye exclusion assay; type: functional, cell-based
How it was run: (§4)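 Sarcosphere-derived CSCs, dissociated to single cells, plated at 50000/well in complete IMDM for adhesion. After 24 h, exposed to 0.5, 1 and 2 μM. Viable cells counted by dye exclusion at 24, 48 and 72 h. Growth inhibition is expressed relative to DMSO-treated controls. Three experiments in duplicate.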

[7] = system: MG-63; test: Cytotoxicity against human MG63 cells assessed as cell viability after 72 hrs by MTT assay; type: functional, cell-based; how it was run: as §1
[8] = system: A673; test: Antiproliferative activity against human A673 cells after 24 to 72 hrs by […] dye exclusion assay; type: functional, cell-based; how it was run: as §4
[9] = system: SK-ES1; test: Cytotoxicity against human SK-ES-1 cells assessed as cell viability after 72 hrs by MTT assay; type: functional, cell-based; how it was run: as §1
[10] = molecular target: Histone deacetylase 9 (Homo sapiens, UniProt Q9UKV0); test: Inhibition of recombinant HDAC9 (unknown origin) by homogeneous fluorescence release assay; how it was run: as §2
[11] = system: A673; test: Induction of apoptosis in human A673 cells at 1 to 2 uM after 48 hrs by Hoechst 33258 staining-based fluorescence microscopic analysis; type: functional, cell-based; how it was run: as §3
[12] = system: A673; test: Cytotoxicity against human A673 cells assessed as cell viability after 72 hrs by MTT assay; type: functional, cell-based; how it was run: as §1
[13] = system: A204; test: Induction of apoptosis in human A204 cells at 1 to 2 uM after 48 hrs by Hoechst 33258 staining-based fluorescence microscopic analysis; type: functional, cell-based; how it was run: as §3
[14] = system: HOS; test: Induction of apoptosis in HOS cells at 1 to 2 uM after 48 hrs by Hoechst 33258 staining-based fluorescence microscopic analysis; type: functional, cell-based; conditions: Homo sapiens; how it was run: as §3
[15] = molecular target: T1, Histone deacetylase 7 (Homo sapiens, UniProt Q8WUI4); test: Inhibition of recombinant HDAC7 (unknown origin) by homogeneous fluorescence release assay; how it was run: as §2
T1 sequence (Q8WUI4 whole entry): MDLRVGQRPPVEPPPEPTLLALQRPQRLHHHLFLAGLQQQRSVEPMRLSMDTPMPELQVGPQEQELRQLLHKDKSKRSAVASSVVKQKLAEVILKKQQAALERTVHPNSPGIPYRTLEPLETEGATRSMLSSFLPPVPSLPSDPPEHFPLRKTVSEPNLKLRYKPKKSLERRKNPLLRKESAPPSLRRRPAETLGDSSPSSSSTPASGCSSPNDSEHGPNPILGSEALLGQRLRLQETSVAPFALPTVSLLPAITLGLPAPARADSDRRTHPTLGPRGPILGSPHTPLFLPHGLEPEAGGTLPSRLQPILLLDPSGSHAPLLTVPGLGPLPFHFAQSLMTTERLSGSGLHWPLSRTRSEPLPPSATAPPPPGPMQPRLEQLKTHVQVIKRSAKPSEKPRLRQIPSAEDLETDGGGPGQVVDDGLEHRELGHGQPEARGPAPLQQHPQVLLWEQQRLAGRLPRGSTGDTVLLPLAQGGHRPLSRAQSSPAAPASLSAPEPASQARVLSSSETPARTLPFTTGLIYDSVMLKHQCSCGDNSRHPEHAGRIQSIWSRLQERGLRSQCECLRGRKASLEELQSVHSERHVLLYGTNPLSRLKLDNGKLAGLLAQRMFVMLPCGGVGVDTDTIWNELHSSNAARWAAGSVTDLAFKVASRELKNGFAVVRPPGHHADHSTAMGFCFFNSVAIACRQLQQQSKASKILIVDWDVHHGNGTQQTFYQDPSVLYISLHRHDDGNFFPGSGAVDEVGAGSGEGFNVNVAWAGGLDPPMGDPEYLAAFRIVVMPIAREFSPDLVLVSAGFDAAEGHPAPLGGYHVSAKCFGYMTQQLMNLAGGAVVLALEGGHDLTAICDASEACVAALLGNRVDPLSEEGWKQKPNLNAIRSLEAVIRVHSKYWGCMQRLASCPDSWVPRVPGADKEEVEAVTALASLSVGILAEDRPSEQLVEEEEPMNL

[16] = system: RD; test: Induction of apoptosis in human RD cells at 1 to 2 uM after 48 hrs by Hoechst 33258 staining-based fluorescence microscopic analysis; type: functional, cell-based; how it was run: as §3

Chain of Histone deacetylase 4 (P56524 whole entry, canonical isoform): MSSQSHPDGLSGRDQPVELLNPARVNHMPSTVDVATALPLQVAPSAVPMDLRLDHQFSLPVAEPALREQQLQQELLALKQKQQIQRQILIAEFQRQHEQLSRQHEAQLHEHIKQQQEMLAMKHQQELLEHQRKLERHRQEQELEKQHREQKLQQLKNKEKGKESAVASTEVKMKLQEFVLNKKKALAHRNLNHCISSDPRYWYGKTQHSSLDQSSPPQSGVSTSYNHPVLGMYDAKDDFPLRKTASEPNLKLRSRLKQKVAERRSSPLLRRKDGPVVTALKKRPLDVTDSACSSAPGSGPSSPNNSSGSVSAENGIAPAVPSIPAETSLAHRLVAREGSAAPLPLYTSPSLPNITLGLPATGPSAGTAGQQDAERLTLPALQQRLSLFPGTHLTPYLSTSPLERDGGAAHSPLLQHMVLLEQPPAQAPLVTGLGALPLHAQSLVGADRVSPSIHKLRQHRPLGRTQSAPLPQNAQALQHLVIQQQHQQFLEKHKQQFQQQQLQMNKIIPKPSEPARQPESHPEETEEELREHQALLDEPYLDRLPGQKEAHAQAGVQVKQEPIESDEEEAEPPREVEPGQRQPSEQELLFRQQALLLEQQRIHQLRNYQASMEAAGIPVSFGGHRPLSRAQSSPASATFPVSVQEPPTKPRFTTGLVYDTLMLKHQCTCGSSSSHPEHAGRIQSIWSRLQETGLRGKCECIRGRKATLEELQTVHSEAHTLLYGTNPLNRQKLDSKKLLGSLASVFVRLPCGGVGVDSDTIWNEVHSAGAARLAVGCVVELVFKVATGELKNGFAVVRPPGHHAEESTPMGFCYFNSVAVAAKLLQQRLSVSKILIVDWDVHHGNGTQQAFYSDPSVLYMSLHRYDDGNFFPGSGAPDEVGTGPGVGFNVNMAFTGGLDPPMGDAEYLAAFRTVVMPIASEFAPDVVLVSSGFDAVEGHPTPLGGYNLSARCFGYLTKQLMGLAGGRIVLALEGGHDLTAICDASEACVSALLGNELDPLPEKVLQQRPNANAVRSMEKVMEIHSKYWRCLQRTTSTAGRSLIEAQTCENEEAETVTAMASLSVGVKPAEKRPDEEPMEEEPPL
Chain of Histone deacetylase 9 (Q9UKV0 whole entry): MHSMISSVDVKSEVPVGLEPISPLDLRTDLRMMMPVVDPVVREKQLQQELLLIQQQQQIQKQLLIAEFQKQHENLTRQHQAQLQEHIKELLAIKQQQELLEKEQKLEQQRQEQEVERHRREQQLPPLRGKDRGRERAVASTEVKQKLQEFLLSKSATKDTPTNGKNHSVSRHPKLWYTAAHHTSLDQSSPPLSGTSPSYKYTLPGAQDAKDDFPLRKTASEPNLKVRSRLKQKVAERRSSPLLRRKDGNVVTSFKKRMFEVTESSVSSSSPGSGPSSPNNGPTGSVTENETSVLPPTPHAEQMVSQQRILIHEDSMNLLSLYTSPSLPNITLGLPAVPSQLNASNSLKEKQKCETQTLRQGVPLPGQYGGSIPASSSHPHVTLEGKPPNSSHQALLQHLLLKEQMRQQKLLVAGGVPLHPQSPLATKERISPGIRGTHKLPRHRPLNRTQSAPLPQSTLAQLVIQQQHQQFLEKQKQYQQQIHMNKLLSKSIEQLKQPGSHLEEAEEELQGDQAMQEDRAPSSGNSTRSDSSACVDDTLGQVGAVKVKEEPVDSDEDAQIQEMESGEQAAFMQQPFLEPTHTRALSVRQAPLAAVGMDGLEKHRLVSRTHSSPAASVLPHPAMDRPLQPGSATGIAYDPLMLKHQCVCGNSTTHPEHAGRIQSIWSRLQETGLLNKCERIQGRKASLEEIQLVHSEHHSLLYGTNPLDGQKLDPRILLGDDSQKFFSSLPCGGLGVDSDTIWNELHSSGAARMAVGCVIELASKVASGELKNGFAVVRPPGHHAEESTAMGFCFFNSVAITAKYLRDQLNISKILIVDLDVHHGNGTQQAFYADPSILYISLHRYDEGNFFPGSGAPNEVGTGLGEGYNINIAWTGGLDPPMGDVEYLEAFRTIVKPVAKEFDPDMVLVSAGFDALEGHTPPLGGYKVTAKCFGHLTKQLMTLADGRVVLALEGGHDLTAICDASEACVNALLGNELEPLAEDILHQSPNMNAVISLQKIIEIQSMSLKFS

SMILES | Activity [1] | Activity [2] | Activity [3] | IC50 [4] | Activity [5] | Activity [6] | Activity [7] | Activity [8] | Activity [9] | IC50 [10] | Activity [11] | Activity [12] | Activity [13] | Activity [14] | IC50 [15] | Activity [16]
O=C(/C=C/c1ccc(NC(=O)C(Cc2ccccc2)c2ccccc2)cn1)NO (configuration not stated) | Dose-dependent effect | Dose-dependent effect | Dose-dependent effect | 11.7 µM | Active | Dose-dependent effect | Dose-dependent effect | Dose-dependent effect | Dose-dependent effect | 10.6 µM | Active | Dose-dependent effect | inactive | Active | 8.77 µM | Active
O=C(CCCCSc1nc(-c2ccc(-c3ccccc3)cc2)cc(=O)[nH]1)NO | Dose-dependent effect | Dose-dependent effect | Dose-dependent effect | > 50 µM | Active | Dose-dependent effect | Dose-dependent effect | Dose-dependent effect | Dose-dependent effect | > 50 µM | Active | Dose-dependent effect | Active | Active | > 50 µM | Active
